Only some compounds are listed: those with a hit (about 2.6% of all), similar ones and a draw of the others.
GSIS activator – GLuc luminescence reporter in INS-1E cells, primary screen for activators of glucose-dependent secretion of insulin; 370,000 tested, 0.61% active; INS-1E GLuc reporter insulin secretion, 2-3 h; activation, % at 16.6 µM;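 active = lowest replicate activation of at least 40%, so every replicate reaches that level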;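 also: 0% = median of neutral control wells and 100% = median of IBMX positive control wells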
Ecoli rRNA inh – reduced GFP signal of wild-type E. coli, primary screen, bacterial rRNA inhibitor project, GFP/RFP fluorescence, OD600, single point. GFP signal change (wild-type ribosome), % (test concentration not listed). E. coli WT GFP vs humanized-ribosome RFP mutants, 24 h; stronger effect = lower value; DMSO median 0, no signal -100. 350,000 tested, 1.6% active;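 active = significant combined selectivity score with lowered wild-type GFP, culture density cut under 30%, mutant RFP and density less affected; inactive = any of these conditions unmet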
RAD52 inh – RAD52 DNA annealing inhibitors, primary screen, biochemical, FRET, single point, set 2. DNA repair protein RAD52 homolog (Homo sapiens), P43351. recombinant RAD52 DNA annealing, FRET fluorescence. inhibition, % at 18.7 µM. 360,000 tested, 0.46% active. AID 651710, 2012;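 active = every replicate showing at least 50% inhibition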
Target sequence (P43351 whole entry, looked up): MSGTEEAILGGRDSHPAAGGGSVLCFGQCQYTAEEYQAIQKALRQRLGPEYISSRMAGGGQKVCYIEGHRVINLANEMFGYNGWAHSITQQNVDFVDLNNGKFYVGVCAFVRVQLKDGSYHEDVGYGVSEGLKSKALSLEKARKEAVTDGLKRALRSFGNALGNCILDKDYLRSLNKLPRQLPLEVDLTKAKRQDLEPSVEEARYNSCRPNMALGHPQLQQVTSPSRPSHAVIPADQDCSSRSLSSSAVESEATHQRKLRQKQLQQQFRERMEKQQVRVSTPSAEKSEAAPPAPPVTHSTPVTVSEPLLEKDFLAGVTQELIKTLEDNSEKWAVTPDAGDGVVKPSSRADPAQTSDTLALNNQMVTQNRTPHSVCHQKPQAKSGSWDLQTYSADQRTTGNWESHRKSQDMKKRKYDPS
E-selectin induc – E-selectin induction in HUVECs, primary screen, imaging, HUVEC, immunofluorescence imaging, single point. activation, % at 7.58 µM. AID 686992, 2013. normalized: neutral wells 0, TNF-alpha wells 100. 260,000 tested, 0.37% active;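 active = mean E-selectin-positive cell signal at least 10% of the positive control, reached in at least 60% of replicates, without over 20% cell loss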
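Assay system: HUVEC, human umbilical vein endothelial cells / Amount: 3,000 HUVEC/well / Controls: TNF-alpha positive control, DMSO neutral control / Compound dosing: single concentration / Medium: EGM-2 over gelatin coat / Evaluation: percent E-selectin-positive cells / Signal: immunofluorescence imaging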
RAD54 branch – inhibitors of human RAD54 branch migration, primary screen, biochemical, fluorescence, single point | RAD54 Holliday junction branch migration, FAM/BHQ fluorescence | inhibition, % at 10.4 µM | AID 602329, 2012 | 360,000 tested, 0.14% active;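 active = mean normalized replicate activity at least 40 and at least half of replicates scoring 40 or more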;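 also: 0% = median of neutral control wells and 100% = median of positive control wells; inhibitors cause a drop in the FAM fluorescence signal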
AF4-AF9 inh – inhibitors of AF4 peptide binding to AF9, primary screen, biochemical, AlphaScreen, biotin-AF4 peptide, FLAG-AF9, single point | Protein AF-9 (Homo sapiens), P42568 | inhibition, % at 10 µM | 350,000 tested, 0.47% active | AID 651704, 2012;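 active = every replicate reaching a set inhibition limit, whatever the replicate mean, cut at about 25% in these data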;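 also: 0% = plate neutral control median and 100% = total signal loss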
Active calls of the source: *; nt = no result shown.

SMILES	GSIS activator	Ecoli rRNA inh	RAD52 inh	E-selectin induc	RAD54 branch	AF4-AF9 inh
CCOC(=O)c1csc(-c2ccc3c(c2)CCO3)n1	nt	nt	-3.5	nt	10.6	3.2
CCCC(O)C#Cc1cnc2c(c1)C(=O)N([C@H](C)CO)C[C@H](C)[C@H](CN(C)Cc1cccc(C)c1)O2 (stereo partly specified)	2.3	5.5	3.7	-4.7	8.1	-0.1
O=C(O)CN1C(=O)/C(=C\c2cc(Br)ccc2OCc2ccc(Cl)cc2)SC1=S	nt	-55.1	-27.0	49.3*	5.7	0.7
O=C(CCl)Nc1cn(-c2ccccc2)nc1-c1ccc(F)cc1	10.3	-23.9*	-19.1	0.8	nt	3.0
C#CCn1c(=NC(=O)c2ccco2)sc2cccc(Cl)c21	-2.0	11.9	-12.9	nt	nt	30.5*
COc1ccc(-c2nc3ccc(Cl)cn3c2Cc2cccc(Cl)c2)cc1OC	0.3	-15.8	-12.5	0.1	3.3	4.1
CCCN(C)C[C@@H]1OCc2cn(nn2)CCCC(=O)N([C@H](C)CO)C[C@@H]1C	1.9	1.3	14.3	0.0	1.8	-16.0
CCN(CC)c1ccc(C(NC(=O)C(C)C)c2ccc3cccnc3c2O)cc1 (stereo unspecified)	nt	-1.8	-14.5	1.5	7.8	29.5*
Clc1c(Cl)c(Cl)c2n[nH]nc2c1Cl	-43.5	-53.4*	-10.6	-0.4	nt	nt
COc1ccc(NC(=O)N(C)C[C@H]2Oc3ccc(NS(=O)(=O)c4ccc(C)cc4)cc3CC(=O)N([C@@H](C)CO)C[C@@H]2C)cc1	2.5	0.5	nt	-0.2	nt	nt
COC(=O)c1sc2nc(SCC(=O)N(C)c3ccccc3)n(N)c(=O)c2c1C	-6.4	-2.9	-4.2	154.0*	nt	-4.1
CN1C(=O)c2cc(NC(=O)c3cccs3)ccc2OC[C@@H]2O[C@@H](CC(=O)N3CCCCC3)CC[C@@H]21	-1.7	-3.8	6.5	0.0	0.4	0.2
C[C@H]1CN([C@@H](C)CO)C(=O)c2cc(NC(=O)Nc3cccc4ccccc34)ccc2O[C@H]1CN(C)C	-5.4	-4.1	-2.7	-7.4	10.0	nt
Cc1onc(-c2ccccc2)c1C(=O)N/N=C/c1c[nH]c2ccccc12	-17.7	-27.3	-92.7	nt	3.5	5.4
CCC1(C)Cc2c(C#N)c(SC)nc(N3CCOCC3)c2CO1 (stereo unspecified)	nt	-39.9*	-2.4	-0.1	-7.8	-3.2
COCC(=O)Nc1ccc2c(c1)OC[C@@H](C)N(Cc1cccc(F)c1)C[C@H](C)[C@@H](OC)CN(C)C2=O	-9.8	-3.6	-11.4	0.0	1.2	1.1
CC(=O)N[C@@H]1C=C[C@@H](CC(=O)NCc2ccc(Cl)cc2)O[C@H]1CO	-15.8	2.2	-1.6	0.3	3.5	-1.0
O=S(=O)(c1ccc(Cl)nc1)N1CCc2ccccc21	54.0*	5.6	-6.9	nt	-5.4	-0.6
CCCN(CCC)CCNC(=O)c1cc2c(=O)n(C)c3ccccc3c2n1C	21.9	-9.5	26.4	0.1	55.0*	-3.6
CC(=O)OCCc1[nH]c2ccccc2c1C	-8.2	3.8	-4.1	1.2	8.4	-10.0
CC(=O)N1CCN(c2cc(N3CCCC3)c(F)cc2[N+](=O)[O-])CC1	27.1	-19.1*	-23.4	2.1	2.6	5.8
COc1cc(/C=N/NC(=O)Cn2nnc3ccccc32)ccc1O	7.6	15.3	-6.1	nt	nt	2.1
O=C(N/N=C/c1cccs1)c1ccc(-n2cccc2)cc1	1.8	-22.6*	-14.4	nt	nt	0.4
CC(O)Cn1cnc2c1c(=O)n(C)c(=O)n2C (stereo unspecified)	nt	12.3	-4.3	-0.2	-1.3	-1.3
Cc1nccn1-c1ccc(NC(=O)[C@@H](Cc2ccccc2)NC(=O)[C@H]2O[C@@H](n3ccc(=O)[nH]c3=O)[C@H](O)[C@@H]2O)cc1	8.6	-5.5	9.1	-0.1	nt	nt
CCOC(=O)C1=C(COC(=O)c2ccco2)NC(=O)NC1CC (stereo unspecified)	21.9	6.2	-16.0	nt	2.2	29.3*
CN=c1oc2ccc(Cl)cc2cc1C(N)=O	nt	nt	nt	nt	-7.9	nt
O=C(NCC(c1ccc(F)cc1)N1CCOCC1)c1ccc([N+](=O)[O-])o1 (stereo unspecified)	nt	-18.1*	-8.5	-0.2	0.7	0.5

Bioassay records: PubChem, Broad Institute
